According to ChEMBL document CHEMBL1125107, “Cephalosporin 3'-quinolone esters with a dual mode of action” (J Med Chem, 1990):
Converted amounts (≈) assume the structure as drawn.

Assays:
Streptococcus pneumoniae [1] = assay: Minimum inhibitory concentration against Streptococcus pneumoniae 6301; format: functional
Summary of the method: (§1)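 Broth MIC determination: serial 2-fold dilutions in Mueller-Hinton broth by standard methodology; the lowest concentration inhibiting growth is reported as the MIC, in nmol/mL.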

Pseudomonas aeruginosa [2] = assay: Minimum inhibitory concentration against Pseudomonas aeruginosa ATCC 27853; format: functional; summary of the method: as §1
Staphylococcus aureus [3] = assay: Minimum inhibitory concentration against Staphylococcus aureus 95 (Methicillin-resistant, high-level beta-lactamase producer); format: functional
Summary of the method: (§2)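 Serial 2-fold broth dilution in Mueller-Hinton broth, run by standard methodology; read-out is the minimum inhibitory concentration (MIC).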

Proteus vulgaris [4] = assay: Minimum inhibitory concentration against Proteus vulgaris 1028 BC (Class Ic beta-lactamase overproducer); format: functional; summary of the method: as §1
Pseudomonas aeruginosa [5] = assay: Evaluated for the minimum inhibitory concentration against Pseudomonas aeruginosa 18S/H (Class Id beta-lactamase overproducer); format: functional
Summary of the method: (§3)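 MIC by serial 2-fold dilution in Mueller-Hinton broth; results given as minimum inhibitory concentrations (nmol/mL).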

Streptococcus pyogenes [6] = assay: Minimum inhibitory concentration against Streptococcus pyogenes 4; format: functional; summary of the method: as §1
Proteus vulgaris [7] = assay: Evaluated for the minimum inhibitory concentration against Proteus vulgaris 1028 BC (Class Ic beta-lactamase overproducer; format: functional; summary of the method: as §3
[8] = Evaluated for its stability in monkey serum at 37 degrees Celsius as determined by HPLC analysis; format: ADME, cell-free; settings: simiiformes
Summary of the method: (§4)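 Compound solutions incubated at 37 °C, sampled at intervals; remaining starting material quantified by HPLC on PRP-1 column, UV 286 nm, mobile phase 0.01 M tetradecyltrimethylammonium bromide in 60% 0.067 M pH 7.4 phosphate buffer/40% acetonitrile; half-life reported.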

[9] = Evaluated for its stability in dog serum at 37 degrees Celsius as determined by HPLC analysis; format: ADME, organism-based, Canis lupus familiaris; summary of the method: as §4
Micrococcus luteus = assay: Evaluated for in Vitro activity against Micrococcus luteus PCI; format: functional; settings: read-out: MIC; summary of the method: as §3
[10] = Evaluated for its stability in rat blood at 37 degrees Celsius as determined by HPLC analysis; format: ADME, organism-based; summary of the method: as §4
[11] = Evaluated for its stability in human serum at 37 degrees Celsius as determined by HPLC analysis; format: ADME, organism-based; summary of the method: as §4
Escherichia coli [12] = assay: Evaluated for the in vivo activity in mice against Escherichia coli 257; format: functional
[13] = Evaluated for its stability in Mueller-Hinton broth at 37 degrees Celsius as determined by HPLC analysis; format: physicochemical; summary of the method: as §4
Escherichia coli [14] = assay: Evaluated for the minimum inhibitory concentration against Escherichia coli UB 1005; format: functional; summary of the method: as §3
[15] = Evaluated for its stability in phosphate buffer, pH 7.4 at 37 degrees Celsius as determined by HPLC analysis; format: physicochemical; summary of the method: as §4
[16] = Evaluated for its stability in rat serum at 37 degrees Celsius as determined by HPLC analysis; format: ADME, organism-based; summary of the method: as §4
[17] = Evaluated for its stability in phosphate buffer, pH 6.5 at 37 degrees Celsius as determined by HPLC analysis; format: physicochemical; summary of the method: as §4
Pseudomonas aeruginosa [18] = assay: Evaluated for the minimum inhibitory concentration against Pseudomonas aeruginosa 18S/H ( Class Id beta-lactamase overproducer); format: functional; summary of the method: as §3
Streptococcus pneumoniae [19] = assay: Evaluated for in Vitro activity against Streptococcus pneumoniae 6301; format: functional; settings: read-out: MIC; summary of the method: as §3
Escherichia coli [20] = assay: Evaluated for in Vitro activity against Escherichia coli DC-O; format: functional; settings: read-out: MIC; summary of the method: as §3
Streptococcus pyogenes [21] = assay: Evaluated for the in vivo activity in mice against streptococcus pyogenes 4; format: functional
[22] = Evaluated for its stability in dog blood at 37 degrees Celsius as determined by HPLC analysis; format: ADME, organism-based, Canis lupus familiaris; summary of the method: as §4
Proteus vulgaris [23] = assay: In vitro antibacterial activity was determined against Proteus vulgaris 1028 BC ( Class Ic beta-lactamase overproducer; format: functional; summary of the method: as §3
Pseudomonas aeruginosa [24] = assay: In vitro antibacterial activity was determined against Pseudomonas aeruginosa ATCC 27853; format: functional; summary of the method: as §1
Escherichia coli [25] = assay: In vitro antibacterial activity was determined against Escherichia coli UB 1005; format: functional; summary of the method: as §3
Streptococcus pyogenes [26] = assay: In vitro antibacterial activity was determined against Streptococcus pyogenes 4; format: functional; summary of the method: as §1
Pseudomonas aeruginosa [27] = assay: In vitro antibacterial activity was determined against Pseudomonas aeruginosa 18S/H ( Class Id beta-lactamase overproducer); format: functional; summary of the method: as §1
Escherichia coli [28] = assay: In vitro antibacterial activity was determined against Escherichia coli TEM-1 (TEM-1 (class IIIa) beta-lactamase producer); format: functional; summary of the method: as §3
Streptococcus pneumoniae [29] = assay: In vitro antibacterial activity was determined against Streptococcus pneumoniae 6301; format: functional; summary of the method: as §1
Enterococcus faecalis = assay: In vitro antibacterial activity was determined against Enterococcus faecalis ATCC 29212; format: functional; summary of the method: as §3
Proteus mirabilis = assay: In vitro antibacterial activity was determined against Proteus mirabilis 90; format: functional; summary of the method: as §3
Staphylococcus aureus [30] = assay: In vitro antibacterial activity was determined against Staphylococcus aureus 1059B ( inducible, high level beta-lactamase producer); format: functional; summary of the method: as §1
Citrobacter freundii = assay: In vitro antibacterial activity was determined against Citrobacter freundii BS-16; format: functional; summary of the method: as §3
Staphylococcus aureus [31] = assay: In vitro antibacterial activity was determined against Staphylococcus aureus 95 (Methicillin-resistant, high-level beta-lactamase producer); format: functional; summary of the method: as §2
Enterobacter cloacae [32] = assay: In vitro antibacterial activity was determined against Enterobacter cloacae P99; format: functional; summary of the method: as §3
Staphylococcus aureus [33] = assay: In vitro antibacterial activity was determined against Staphylococcus aureus ATCC 29213 ( inducible, low level beta-lactamase producer); format: functional; summary of the method: as §1
Serratia marcescens = assay: In vitro antibacterial activity was determined against Serratia marcescens 1071; format: functional; summary of the method: as §1
Proteus vulgaris [34] = assay: Evaluated for the minimum inhibitory concentration against Proteus vulgaris 1028 BC; format: functional; summary of the method: as §2
Enterobacter cloacae [35] = assay: Evaluated for the minimum inhibitory concentration against Enterobacter cloacae P99 ( Class Ia beta-lactamase overproducer); format: functional; summary of the method: as §3

| SMILES | MIC (Streptococcus pneumoniae [1]) [µg/mL] | MIC (Pseudomonas aeruginosa [2]) [µg/mL] | MIC (Staphylococcus aureus [3]) [µg/mL] | MIC (Proteus vulgaris [4]) [µg/mL] | MIC (Pseudomonas aeruginosa [5]) [µg/mL] | MIC (Streptococcus pyogenes [6]) [µg/mL] | MIC (Proteus vulgaris [7]) [µg/mL] | MIC (Pseudomonas aeruginosa [18]) [µg/mL] | further results |
| --- | --- | --- | --- | --- | --- | --- | --- | --- | --- |
| CCn1cc(C(=O)OCC2=C(C(=O)O)N3C(=O)[C@@H](NC(=O)Cc4cccs4)C3SC2)c(=O)c2cc(F)c(N3CCN(C=O)CC3)cc21 (some centres undefined) | 0.063 (≈ 0.0921 µM) | > 128 | 4 (≈ 5.85 µM) | 4 (≈ 5.85 µM) | 16 (≈ 23.4 µM) | – | – | – | – |
| O=C(O)c1cn(-c2ccc(F)cc2)c2cc3c(cc2c1=O)OCO3 | 64 (≈ 196 µM) | – | 1 (≈ 3.06 µM) | – | 0.5 (≈ 1.53 µM) | > 128 | 0.5 (≈ 1.53 µM) | – | – |
| CCn1cc(C(=O)OCC2=C(C(=O)O)N3C(=O)[C@@H](NC(=O)Cc4cccs4)C3SC2)c(=O)c2cc3c(cc21)OCO3 (some centres undefined) | – | > 128 | 4 (≈ 6.69 µM) | 0.25 (≈ 0.418 µM) | 8 (≈ 13.4 µM) | – | – | – | – |
| CO/N=C(/C(=O)N[C@@H]1C(=O)N2C(C(=O)O)=C(COC(=O)c3cn(CCF)c4c(F)c(N5CCN(C)CC5)c(F)cc4c3=O)CSC12)c1csc(N)n1 (some centres undefined) | < 0.008 | 8 (≈ 10.5 µM) | 2 (≈ 2.62 µM) | 0.25 (≈ 0.327 µM) | – | 0.031 (≈ 0.0405 µM) | – | 4 (≈ 5.23 µM) | half-life [8]: 5.7 h; half-life [9]: 3.9 h; MIC (Micrococcus luteus): 0.0746 µM (≈ 0.0571 µg/mL); half-life [10]: 5.8 h; half-life [11]: 6.3 h; ED50 (Escherichia coli [12]): 1.8 mg/kg; half-life [13]: 3.4 h; MIC (Escherichia coli [14]): 0.12 µg/mL (≈ 0.157 µM); half-life [15]: 3 h; half-life [16]: 4.5 h; half-life [17]: 6.9 h; MIC (Streptococcus pneumoniae [19]): 0.0187 µM (≈ 0.0143 µg/mL); MIC (Escherichia coli [20]): 0.299 µM (≈ 0.229 µg/mL); ED50 (Streptococcus pyogenes [21]): 8.8 mg/kg; half-life [22]: 3.4 h |
| CCn1cc(C(=O)OCC2=C(C(=O)O)N3C(=O)[C@@H](NC(=O)COc4ccccc4)C3SC2)c(=O)c2cc(F)c(-n3cccc3)cc21 (some centres undefined) | 2 (≈ 3.09 µM) | > 128 | 0.5 (≈ 0.773 µM) | 16 (≈ 24.7 µM) | 128 (≈ 198 µM) | 2 (≈ 3.09 µM) | – | – | – |
| CCn1cc(C(=O)OCC2=C(C(=O)O)N3C(=O)[C@@H](NC(=O)COc4ccccc4)C3SC2)c(=O)c2cc(F)c(N3CCCC3)cc21 (some centres undefined) | < 0.008 | > 128 | 0.5 (≈ 0.768 µM) | – | 32 (≈ 49.2 µM) | – | 32 (≈ 49.2 µM) | – | – |
| CCn1cc(C(=O)OCC2=C(C(=O)O)N3C(=O)[C@@H](NC(=O)/C(=N/OC)c4csc(N)n4)C3SC2)c(=O)c2cc(F)c(N3CCN(C=O)CC3)cc21 (some centres undefined) | – | > 128 | 8 (≈ 10.8 µM) | 8 (≈ 10.8 µM) | 32 (≈ 43.1 µM) | – | – | – | – |
| CCn1cc(C(=O)O)c(=O)c2cc(F)c(N3CCCC3)cc21 | > 128 | > 128 | 0.063 (≈ 0.207 µM) | – | – | – | 1 (≈ 3.29 µM) | 128 (≈ 421 µM) | – |
| CCn1cc(C(=O)OCC2=C(C(=O)O)N3C(=O)[C@@H](NC(=O)/C(=N/OC)c4csc(N)n4)C3SC2)c(=O)c2cc(F)c(N3CCSCC3)cc21 (some centres undefined) | 0.016 (≈ 0.0219 µM) | 128 (≈ 175 µM) | 0.5 (≈ 0.683 µM) | – | 8 (≈ 10.9 µM) | < 0.008 | 2 (≈ 2.73 µM) | – | MIC (Escherichia coli [14]): 1 µg/mL (≈ 1.37 µM) |
| CC(=O)OCC1=C(C(=O)O)N2C(=O)[C@@H](NC(=O)COc3ccccc3)C2SC1 (some centres undefined) | – | – | – | – | – | – | – | – | MIC (Proteus vulgaris [23]): > 128 µg/mL; MIC (Pseudomonas aeruginosa [24]): > 128 µg/mL; MIC (Escherichia coli [25]): 64 µg/mL (≈ 157 µM); MIC (Streptococcus pyogenes [26]): 0.063 µg/mL (≈ 0.155 µM); MIC (Pseudomonas aeruginosa [27]): > 128 µg/mL; MIC (Escherichia coli [28]): > 128 µg/mL; MIC (Streptococcus pneumoniae [29]): 0.25 µg/mL (≈ 0.615 µM); MIC (Enterococcus faecalis): 64 µg/mL (≈ 157 µM); MIC (Proteus mirabilis): 64 µg/mL (≈ 157 µM); MIC (Staphylococcus aureus [30]): 0.25 µg/mL (≈ 0.615 µM); MIC (Citrobacter freundii): > 128 µg/mL; MIC (Staphylococcus aureus [31]): > 128 µg/mL; MIC (Enterobacter cloacae [32]): > 128 µg/mL; MIC (Staphylococcus aureus [33]): 0.5 µg/mL (≈ 1.23 µM); MIC (Serratia marcescens): > 128 µg/mL |
| O=C(COc1ccccc1)N[C@@H]1C(=O)N2C(C(=O)O)=C(COC(=O)c3cn(-c4ccc(F)cc4)c4cc5c(cc4c3=O)OCO5)CSC12 (some centres undefined) | 1 (≈ 1.48 µM) | > 128 | 64 (≈ 95 µM) | – | – | 2 (≈ 2.97 µM) | – | 64 (≈ 95 µM) | MIC (Proteus vulgaris [34]): 64 µg/mL (≈ 95 µM) |
| CCn1cc(C(=O)OCC2=C(C(=O)O)N3C(=O)[C@@H](NC(=O)COc4ccccc4)C3SC2)c(=O)c2cc(F)c(N3CCN(C=O)CC3)cc21 (some centres undefined) | – | 128 (≈ 185 µM) | 2 (≈ 2.88 µM) | 4 (≈ 5.77 µM) | – | – | – | 8 (≈ 11.5 µM) | MIC (Escherichia coli [14]): 128 µg/mL (≈ 185 µM); MIC (Enterobacter cloacae [35]): 2 µg/mL (≈ 2.88 µM) |
